Several values for one entry are separate records, joined by “and”; a condition that tells them apart may be missing. Equal values may be shown once.
Columns and labels:
HEK-293T = test: Multiplex assay against HEK293T; type: toxicity, cell-based; conditions: human
In short: (§1)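 Live cells carried four stains from seeding: Hoechst33342, BioTracker Green Microtubule Cytoskeleton Dye, MitoTracker Red and Annexin V Alexa Fluor 680. They were imaged on a CQ1 microscope at 37°C and 5% CO2 after compound addition. Using CellPathfinder machine-learning gating, cells were split into Hoechst high-intensity objects or normal cells, normal cells into healthy, pyknosed or fragmented nuclei, and pyknosed cells into mitotic or apoptotic; tubulin, mitochondrial-mass and membrane-permeability phenotypes are per cents of healthy-nucleus cells.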

U2OS = test: Multiplex assay against U2OS; type: toxicity, cell-based; conditions: human; in short: as §1
[1] = 12 h, 1 µM, compound concentration 1 uM
[2] = 12 h, 10 µM, compound concentration 10 uM
[3] = 24 h, 1 µM, compound concentration 1 uM
[4] = 24 h, 10 µM, compound concentration 10 uM
[5] = 48 h, 1 µM, compound concentration 1 uM
[6] = 48 h, 10 µM, compound concentration 10 uM

Compound: N#Cc1c(N)nc(SCc2csc(-c3ccc(Cl)cc3)n2)c(C#N)c1-c1ccc(OCCO)cc1 [CAPADENOSON]
- Population Apoptotic (%) (HEK-293T; [1]): 36% and 54%
- Population Fragmented Nuclei (%) (HEK-293T; [1]): 6%
- Population Healthy Nuclei (%) (HEK-293T; [1]): 79% and 80%
- Population Hoechst High Intensity Objects (%) (HEK-293T; [1]): 8% and 4%
- Population Membrane Permeable-Phenotype (%) (HEK-293T; [1]): 0%
- Population Mitochondria Different-Phenotype (%) (HEK-293T; [1]): 59% and 60%
- Population Mitotic Cells (%) (HEK-293T; [1]): 63% and 45%
- Population Normal (%) (HEK-293T; [1]): 91% and 95%
- Population Pyknosed Nuclei (%) (HEK-293T; [1]): 13% and 12%
- Population Tubulin-Different-Phenotype (%) (HEK-293T; [1]): 44% and 34%
- Total Cell Count (HEK-293T; [1]): 373 and 375
- Population Apoptotic (%) (HEK-293T; [2]): 57% and 70%
- Population Fragmented Nuclei (%) (HEK-293T; [2]): 7% and 6%
- Population Healthy Nuclei (%) (HEK-293T; [2]): 75% and 73%
- Population Hoechst High Intensity Objects (%) (HEK-293T; [2]): 12% and 14%
- Population Membrane Permeable-Phenotype (%) (HEK-293T; [2]): 0% and 1%
- Population Mitochondria Different-Phenotype (%) (HEK-293T; [2]): 82% and 85%
- Population Mitotic Cells (%) (HEK-293T; [2]): 42% and 29%
- Population Normal (%) (HEK-293T; [2]): 87% and 85%
- Population Pyknosed Nuclei (%) (HEK-293T; [2]): 17% and 20%
- Population Tubulin-Different-Phenotype (%) (HEK-293T; [2]): 62% and 63%
- Total Cell Count (HEK-293T; [2]): 307 and 388
- Population Apoptotic (%) (HEK-293T; [3]): 36% and 37%
- Population Fragmented Nuclei (%) (HEK-293T; [3]): 5% and 7%
- Population Healthy Nuclei (%) (HEK-293T; [3]): 76% and 79%
- Population Hoechst High Intensity Objects (%) (HEK-293T; [3]): 6% and 4%
- Population Membrane Permeable-Phenotype (%) (HEK-293T; [3]): 2% and 0%
- Population Mitochondria Different-Phenotype (%) (HEK-293T; [3]): 38% and 44%
- Population Mitotic Cells (%) (HEK-293T; [3]): 63% and 62%
- Population Normal (%) (HEK-293T; [3]): 93% and 95%
- Population Pyknosed Nuclei (%) (HEK-293T; [3]): 17% and 12%
- Population Tubulin-Different-Phenotype (%) (HEK-293T; [3]): 34% and 23%
- Total Cell Count (HEK-293T; [3]): 450 and 456
- Population Apoptotic (%) (HEK-293T; [4]): 65% and 73%
- Population Fragmented Nuclei (%) (HEK-293T; [4]): 8% and 4%
- Population Healthy Nuclei (%) (HEK-293T; [4]): 68%
- Population Hoechst High Intensity Objects (%) (HEK-293T; [4]): 14% and 13%
- Population Membrane Permeable-Phenotype (%) (HEK-293T; [4]): 0%
- Population Mitochondria Different-Phenotype (%) (HEK-293T; [4]): 94% and 89%
- Population Mitotic Cells (%) (HEK-293T; [4]): 34% and 26%
- Population Normal (%) (HEK-293T; [4]): 85% and 86%
- Population Pyknosed Nuclei (%) (HEK-293T; [4]): 22% and 26%
- Population Tubulin-Different-Phenotype (%) (HEK-293T; [4]): 62% and 61%
- Total Cell Count (HEK-293T; [4]): 319 and 391
- Population Apoptotic (%) (HEK-293T; [5]): 31% and 32%
- Population Fragmented Nuclei (%) (HEK-293T; [5]): 10% and 11%
- Population Healthy Nuclei (%) (HEK-293T; [5]): 79% and 80%
- Population Hoechst High Intensity Objects (%) (HEK-293T; [5]): 4% and 3%
- Population Membrane Permeable-Phenotype (%) (HEK-293T; [5]): 1% and 2%
- Population Mitochondria Different-Phenotype (%) (HEK-293T; [5]): 32% and 23%
- Population Mitotic Cells (%) (HEK-293T; [5]): 68% and 67%
- Population Normal (%) (HEK-293T; [5]): 95% and 96%
- Population Pyknosed Nuclei (%) (HEK-293T; [5]): 10% and 8%
- Population Tubulin-Different-Phenotype (%) (HEK-293T; [5]): 23% and 18%
- Total Cell Count (HEK-293T; [5]): 621 and 787
- Population Apoptotic (%) (HEK-293T; [6]): 66% and 63%
- Population Fragmented Nuclei (%) (HEK-293T; [6]): 11% and 12%
- Population Healthy Nuclei (%) (HEK-293T; [6]): 68% and 73%
- Population Hoechst High Intensity Objects (%) (HEK-293T; [6]): 12% and 10%
- Population Membrane Permeable-Phenotype (%) (HEK-293T; [6]): 0%
- Population Mitochondria Different-Phenotype (%) (HEK-293T; [6]): 89% and 88%
- Population Mitotic Cells (%) (HEK-293T; [6]): 33% and 36%
- Population Normal (%) (HEK-293T; [6]): 87% and 89%
- Population Pyknosed Nuclei (%) (HEK-293T; [6]): 20% and 14%
- Population Tubulin-Different-Phenotype (%) (HEK-293T; [6]): 67% and 64%
- Total Cell Count (HEK-293T; [6]): 406 and 423
- Population Apoptotic (%) (U2OS; [1]): 78% and 80%
- Population Fragmented Nuclei (%) (U2OS; [1]): 25% and 18%
- Population Healthy Nuclei (%) (U2OS; [1]): 65% and 75%
- Population Hoechst High Intensity Objects (%) (U2OS; [1]): 5% and 1%
- Population Membrane Permeable-Phenotype (%) (U2OS; [1]): 14% and 5%
- Population Mitochondria Different-Phenotype (%) (U2OS; [1]): 4% and 2%
- Population Mitotic Cells (%) (U2OS; [1]): 21% and 20%
- Population Normal (%) (U2OS; [1]): 94% and 98%
- Population Pyknosed Nuclei (%) (U2OS; [1]): 8% and 6%
- Population Tubulin-Different-Phenotype (%) (U2OS; [1]): 10% and 1%
- Total Cell Count (U2OS; [1]): 236 and 150
- Population Apoptotic (%) (U2OS; [2]): 64% and 68%
- Population Fragmented Nuclei (%) (U2OS; [2]): 35% and 24%
- Population Healthy Nuclei (%) (U2OS; [2]): 40% and 56%
- Population Hoechst High Intensity Objects (%) (U2OS; [2]): 5% and 0%
- Population Membrane Permeable-Phenotype (%) (U2OS; [2]): 70% and 49%
- Population Mitochondria Different-Phenotype (%) (U2OS; [2]): 37% and 61%
- Population Mitotic Cells (%) (U2OS; [2]): 35% and 31%
- Population Normal (%) (U2OS; [2]): 94% and 99%
- Population Pyknosed Nuclei (%) (U2OS; [2]): 24% and 18%
- Population Tubulin-Different-Phenotype (%) (U2OS; [2]): 65% and 70%
- Total Cell Count (U2OS; [2]): 255 and 102
- Population Apoptotic (%) (U2OS; [3]): 87% and 61%
- Population Fragmented Nuclei (%) (U2OS; [3]): 23% and 16%
- Population Healthy Nuclei (%) (U2OS; [3]): 64% and 71%
- Population Hoechst High Intensity Objects (%) (U2OS; [3]): 3% and 0%
- Population Membrane Permeable-Phenotype (%) (U2OS; [3]): 9% and 5%
- Population Mitochondria Different-Phenotype (%) (U2OS; [3]): 4% and 2%
- Population Normal (%) (U2OS; [3]): 96% and 99%
- Population Pyknosed Nuclei (%) (U2OS; [3]): 12%
